# Published values of several laboratories.
# Each line is one published result; the experiments were not run side by side.
# APLNR: Apelin receptor (APLNR, Homo sapiens, UniProt P35414)
# ESR1: Estrogen receptor (ESR1, Homo sapiens, UniProt P03372)
# ADRA2C: Alpha-2C adrenergic receptor (ADRA2C, Homo sapiens, UniProt P18825)
# Si: Sucrase-isomaltase, intestinal (Si, Rattus norvegicus, UniProt P23739)
# PLK4: Serine/threonine-protein kinase PLK4 (PLK4, Homo sapiens, UniProt O00444)
SMILES,target,observed,action,technique,pH,measurement,value
Clc1ccc(C(c2ccccc2Cl)C(Cl)(Cl)Cl)cc1 (stereo not shown),"Glucocorticoid receptor (NR3C1, Homo sapiens, UniProt P04150)",ligand displacement,,,,IC50,2.72 µM
CC(C)C[C@H](NC(=O)[C@H](CCCNC(=N)N)NC(=O)[C@H](CCCNC(=N)N)NC(=O)[C@H](CS)NC(=O)[C@H](CCCNC(=N)N)NC(=O)[C@H](CCC(=O)O)NC(=O)[C@H](CCCNC(=N)N)NC(=O)[C@@H](N)CO)C(=O)N[C@@H](Cc1c[nH]cn1)C(=O)N[C@@H](CO)C(=O)N[C@@H](CC(C)C)C(=O)N1CCC[C@H]1C(=O)N[C@@H](CC(C)C)C(=O)N[C@@H](Cc1ccccc1)C(=O)N1CCC[C@H]1C(=O)O,APLNR,calcium signal,agonist,fluorescence,,EC50,4.2 nM
CC(c1ccccc1)(c1ccc(O)cc1)c1ccc(O)cc1,ESR1,reporter gene,antagonist,luciferase,,IC50,20.7 µM
CCCCC1CNC2CCc3ccc(OC)cc3C12 (racemic),ADRA2C,ligand displacement,,radioligand,,Ki,622 nM
C[C@H](CCCOS(=O)(=O)O)[C@H]1CC[C@H]2[C@@H]3CC[C@H]4C[C@@H](O)CC[C@]4(C)[C@H]3CC[C@]12C,"cGMP-inhibited 3',5'-cyclic phosphodiesterase 3A (PDE3A, Homo sapiens, UniProt Q14432)",enzyme activity,inhibitor,,,IC50,7.05 µM
CCCCCc1cc(O)c2c(c1)OC(C)(CCC=C(C)C)C=C2 (stereo not shown),Si,enzyme activity,inhibitor,absorbance,,IC50,540 µM
CC(C)(C)C#Cc1cc(-c2ccnc(N)c2)cc2c(N)n[nH]c12,"Inhibitor of nuclear factor kappa-B kinase subunit beta (IKBKB, Homo sapiens, UniProt O14920)",enzyme activity,inhibitor,FRET,,IC50,4.59 µM
COc1cc2c(cc1OC)CN(CCc1ccc(NC(=O)c3cccc4c(=O)c5cccc(OC)c5[nH]c34)cc1)CC2,ADRA2C,cell-free assay,,,,Ki,150 nM
CC(C)(c1ccc(O)cc1)c1ccc(C(C)(C)c2ccc(O)cc2)cc1,ESR1,reporter gene,antagonist,luciferase,,IC50,2.9 µM
CC[C@H](C)[C@H](NC(=O)[C@@H](N)CCC(=O)O)C(=O)N[C@@H](C)C(=O)N1CCC[C@H]1C(=O)N[C@H](C(=O)N[C@@H](CC(C)C)C(=O)N[C@@H](Cc1c[nH]cn1)C(=O)N[C@@H](CO)C(=O)N[C@H](C(=O)O)[C@@H](C)OP(=O)(O)O)C(C)C,PLK4,binding,,MST,pH 8,Kd,22.9 nM
CC[C@H](C)[C@H](NC(=O)[C@H](CO)NC(=O)[C@H](Cc1c[nH]cn1)NC(=O)[C@H](Cc1ccccc1)NC(=O)[C@H](CCCCN)NC(=O)[C@H](CCCCN)NC(=O)[C@H](CS)NC(=O)[C@H](CC(C)C)NC(=O)[C@H](CCC(=O)O)NC(=O)[C@@H]1CCCN1C(=O)[C@@H](N)CO)C(=O)N1CCC[C@H]1C(=O)N[C@@H](CC(C)C)C(=O)N[C@@H](Cc1ccccc1)C(=O)N1CCC[C@H]1C(=O)O,APLNR,calcium signal,agonist,fluorescence,,EC50,127 nM
CC(C)C[C@H](NC(=O)[C@H](CC(C)C)NC(=O)[C@@H]1CCCN1C(=O)[C@H](C)NC(=O)[C@@H](NC(=O)[C@H](C)N)C(C)C)C(=O)N[C@@H](Cc1c[nH]cn1)C(=O)N[C@@H](CO)C(=O)N[C@H](C(=O)O)[C@@H](C)OP(=O)(O)O,PLK4,binding,,MST,pH 8,Kd,39.8 nM
CC[C@H](C)[C@H](NC(=O)[C@H](CCSC)NC(=O)[C@H](CCC(N)=O)NC(=O)[C@H](CCCNC(=N)N)NC(=O)[C@H](Cc1ccccc1)NC(=O)CN)C(=O)N[C@@H](C)C(=O)N[C@@H](CCCNC(=N)N)C(=O)N[C@@H](C)C(=O)N[C@@H](CCCCN)C(=O)N[C@@H](Cc1ccc(O)cc1)C(=O)N[C@@H](CCC(N)=O)C(=O)NCC(=O)N[C@@H](CC(C)C)C(=O)N[C@@H](CC(C)C)C(=O)N[C@@H](Cc1ccc(O)cc1)C(=O)O,APLNR,calcium signal,agonist,fluorescence,,EC50,614 nM
CC(C)C[C@@H]1NC(=O)[C@H](CCCNC(=N)N)NC(=O)[C@@H]2CCCN2C(=O)[C@H](CCCNC(=N)N)NC(=O)[C@@H](NC(=O)[C@H](Cc2c[nH]cn2)NC(=O)[C@H](CCCCN)NC(=O)[C@@H]2CSSC[C@H](N)C(=O)N[C@@H](CCCNC(=N)N)C(=O)N3CCC[C@H]3C(=O)N[C@@H](CCCNC(=N)N)C(=O)N[C@@H](CC(C)C)C(=O)N2)CSSC[C@@H](C(=O)O)NC1=O,APLNR,β-arrestin recruitment,antagonist,,,IC50,10.1 µM
CCCCCc1cc(O)c(C/C=C(\C)CCC=C(C)C)c(O)c1,Si,enzyme activity,inhibitor,absorbance,,IC50,620 µM
CC[C@H](C)[C@H](NC(=O)[C@H](CCCCN)NC(=O)[C@H](CCCCN)NC(=O)[C@H](C)NC(=O)[C@H](C)NC(=O)[C@@H](NC(=O)[C@H](CCCNC(=N)N)NC(=O)[C@H](CCSC)NC(=O)[C@H](CCC(N)=O)NC(=O)[C@H](CCC(=O)O)NC(=O)[C@H](CCCCN)NC(=O)[C@@H](N)CO)[C@@H](C)CC)C(=O)NCC(=O)N[C@@H](CC(C)C)C(=O)N[C@@H](CC(C)C)C(=O)N[C@@H](CCC(=O)O)C(=O)O,APLNR,calcium signal,antagonist,fluorescence,,IC50,20.3 µM
